Experimental data published in paper PMC11253873 (RSC Medicinal Chemistry, 2024).
In brackets after ≈: the same amount, converted by molar mass. Several values for one entry are separate records, joined by “and”; a condition that tells them apart may be missing. Equal entries are not always repeated. Where two headings read alike, the source gives them in different places.

Assays:
Mtb H37Rv [1] = details: cited from earlier work
Pf3D7 parasites [2] = details: read-out: Pf IC50; P. falciparum parasites; cited from earlier work
[3] = test system: MEP pathway in P. falciparum parasites; assay: IPP rescue of inhibitor-treated P. falciparum; format: cell-based, Plasmodium falciparum; details: 125 μM IPP added to media
How it was run: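 The rescue format is the standard 3-day growth assay with 125 μM IPP present throughout. Parasites are at 0.5% parasitemia and 2% hematocrit in supplemented RPMI-1640/Albumax, under 5% O2/5% CO2/90% N2 at 37 °C, with 1.2 nM–492.4 μM test compound. Growth is measured as PicoGreen DNA fluorescence and fitted to a 4-parameter dose–response curve. Technical duplicates, biological triplicate.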

[4] = test system: had1 mutant Pf strain (E1-C12); assay: Growth inhibition of fosmidomycin-resistant had1 mutant P. falciparum; format: cell-based, Plasmodium falciparum; details: had1 mutant versus wild type 3D7
How it was run: (§1)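 Asynchronous cultures of wild-type 3D7 and fosmidomycin-resistant had1 strain E1-C12 are kept at 2% hematocrit in supplemented RPMI-1640 with 0.5% Albumax, under 5% O2/5% CO2/90% N2 at 37 °C. Parasites are diluted to 0.5% parasitemia and exposed to 1.2 nM–492.4 μM test compound from the start. After 3 days, DNA is read with PicoGreen (ex 485/em 528 nm). IC50 comes from a 4-parameter nonlinear fit. Technical duplicates, biological triplicate.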

HepG2 cells = assay: HepG2 cell inhibition; format: cell-based; details: Homo sapiens, HepG2, 24 h, read-out: HepG2 IC50
Mtb H37Rv [5] = assay: microbe, parasite or virus in culture; format: cell-based, Mycobacterium tuberculosis; details: for Mtb MIC: value in parentheses, Mtb H37Rv, 2 weeks
PfDXR = biological target: T1, PfDXR (Plasmodium falciparum, UniProt Q8IKG4); assay: DXR enzyme inhibition assay; format: biochemical; details: values in parentheses; compound at 100 μM
T1 sequence (Q8IKG4 73-488): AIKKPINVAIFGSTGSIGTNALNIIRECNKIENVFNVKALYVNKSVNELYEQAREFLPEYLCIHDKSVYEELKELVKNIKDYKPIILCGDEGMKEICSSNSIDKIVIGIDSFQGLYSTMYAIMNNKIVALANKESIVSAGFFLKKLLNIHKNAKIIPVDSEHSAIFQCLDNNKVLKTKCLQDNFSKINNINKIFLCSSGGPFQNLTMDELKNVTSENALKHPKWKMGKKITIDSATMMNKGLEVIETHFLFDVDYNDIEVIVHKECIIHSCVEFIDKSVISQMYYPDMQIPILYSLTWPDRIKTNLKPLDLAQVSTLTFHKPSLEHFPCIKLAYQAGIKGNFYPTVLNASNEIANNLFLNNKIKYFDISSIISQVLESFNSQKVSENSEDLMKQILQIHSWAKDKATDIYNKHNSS

Pf3D7 parasites [6] = assay: P. falciparum growth inhibition assay; format: cell-based, Plasmodium falciparum; details: read-out: Pf IC50, 3 days, PicoGreen DNA content
How it was run: as §1

MtbDXR = biological target: T2, MtbDXR (Mycobacterium tuberculosis, UniProt P9WNS1); assay: DXR enzyme inhibition assay; format: biochemical; details: values in parentheses; compound at 100 μM
T2 sequence (P9WNS1 1-413): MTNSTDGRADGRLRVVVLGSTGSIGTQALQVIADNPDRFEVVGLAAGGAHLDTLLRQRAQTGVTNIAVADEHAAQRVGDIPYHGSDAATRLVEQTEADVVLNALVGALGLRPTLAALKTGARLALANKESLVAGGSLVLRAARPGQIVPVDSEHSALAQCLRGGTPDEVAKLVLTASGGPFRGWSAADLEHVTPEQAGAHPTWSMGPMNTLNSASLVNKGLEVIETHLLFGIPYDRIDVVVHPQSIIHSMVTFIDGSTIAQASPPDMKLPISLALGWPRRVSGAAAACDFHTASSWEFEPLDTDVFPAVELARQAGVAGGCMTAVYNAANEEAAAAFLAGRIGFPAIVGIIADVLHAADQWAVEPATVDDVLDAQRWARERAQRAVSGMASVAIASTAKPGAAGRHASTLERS

Row | Molecule | Pf DXR percent remaining enzyme activity at 100 μM (PfDXR) | IC50 (Pf3D7 parasites [6]) | Mtb MIC (Mtb H37Rv [5]) | Mtb DXR percent remaining enzyme activity at 100 μM (MtbDXR) | also measured
1 | O=CN(O)CCCP(=O)(O)O [1(Fos), Fosmidomycin] | – | – | – | – | Mtb MIC (Mtb H37Rv [1]): >500 μg mL^−1 and >500 (ref. [34]) μg mL^−1
2 | CC(=O)N(O)CCCP(=O)(O)O [2(FR), FR900098] | – | – | – | – | IC50 (Pf3D7 parasites [2]): 0.511 µM; Mtb MIC (Mtb H37Rv [1]): >500 μg mL^−1 and >500 (ref. [34]) μg mL^−1
3 | COc1ccc(C(C)ON(CCC(c2ccc(Cl)c(Cl)c2)P(=O)(OCOC(=O)C(C)(C)C)OCOC(=O)C(C)(C)C)C(C)=O)cc1 (stereo not drawn) [Compound 7l, ({[1-(3,4-Dichlorophenyl)-3-{N-[1-(4-methoxyphenyl)ethoxy]acetamido}propyl]({[(2,2-dimethylpropanoyl)oxy]methoxy})phosphoryl}oxy)methyl 2,2-dimethylpropanoate] | – | – | – | – | IPP rescue of growth of drug-treated P. falciparum parasites [3]: rescues the growth; cross resistance of fosmidomycin-resistant had1 mutant Pf strain [4]: displayed increased resistance; IC50 (HepG2 cells): > 100 µg/mL and > 140 µM; MIC (Mtb H37Rv [5]; Mycobacterium tuberculosis, H37RV, 336 h, read-out: Mtb MIC): 4.6 µg/mL (≈ 6.53 µM)
4 | Diammonium (3-{N-[(4-bromophenyl) methoxy] acetamido}-1-(3,4-dichlorophenyl) propyl) phosphonate [Compound 6h] | (53.07) percent | 67.8 ± 3.57 µM | > 92 µM | (72.30) percent | –
5 | Diammonium [1-(3,4-dichlorophenyl)-3-[N-(4-phenylbutoxy)acetamido]propyl] phosphonate [Compound 6g] | (25.64) percent | 63.3 ± 16.7 µM | 3.1 µM | (99.10) percent | –
6 | Diammonium [3-{acetyl[1-(4-trifluoromethylphenyl)ethoxy]amino}-1-(3,4-dichlorophenyl)propyl] phosphonate [Compound 6m] | (74.69) percent | 79.2 ± 12.1 µM | > 91 µM | (59.60) percent | –
7 | Diammonium {3-[N-(benzyloxy)acetamido]-1-(3,4-dichlorophenyl)propyl} phosphonate [Compound 6b] | (26.66) percent | 31.5 ± 7.85 µM | > 214 µM | (34.20) percent | –
8 | Diammonium {3-[N-({[1,1′-biphenyl]-4-yl}methoxy)acetamido]-1-(3,4-dichlorophenyl) propyl} phosphonate [Compound 6d] | (26.97) percent | 86.4 ± 10.1 µM | 23.1 µM | (93.90) percent | –
